Experimental data published in ChEMBL document CHEMBL1132105, “Substituted analogues of GV150526 as potent glycine binding site antagonists in animal models of cerebral ischemia” (J Med Chem, 1999).

How the values were obtained:
Glutamate NMDA receptor = test: Inhibition of [3H]glycine binding to N-methyl-D-aspartate glutamate receptor in synaptic membranes of rat cerebral cortex; assay type: cell membranes
In short: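 Crude synaptic membranes from adult rat cerebral cortex; 20 nM [3H]glycine, 50 mM Tris/citrate pH 7.10, 20 min at 4 °C. Seven concentrations in duplicate; stock 5 mM in DMSO. Ki from at least six-point inhibition curves by nonlinear fitting; geometric mean of at least three experiments.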

Albumin = Albumin (Rattus norvegicus, UniProt P02770); test: Binding to rat serum albumin
Albumin, sequence (P02770 whole entry): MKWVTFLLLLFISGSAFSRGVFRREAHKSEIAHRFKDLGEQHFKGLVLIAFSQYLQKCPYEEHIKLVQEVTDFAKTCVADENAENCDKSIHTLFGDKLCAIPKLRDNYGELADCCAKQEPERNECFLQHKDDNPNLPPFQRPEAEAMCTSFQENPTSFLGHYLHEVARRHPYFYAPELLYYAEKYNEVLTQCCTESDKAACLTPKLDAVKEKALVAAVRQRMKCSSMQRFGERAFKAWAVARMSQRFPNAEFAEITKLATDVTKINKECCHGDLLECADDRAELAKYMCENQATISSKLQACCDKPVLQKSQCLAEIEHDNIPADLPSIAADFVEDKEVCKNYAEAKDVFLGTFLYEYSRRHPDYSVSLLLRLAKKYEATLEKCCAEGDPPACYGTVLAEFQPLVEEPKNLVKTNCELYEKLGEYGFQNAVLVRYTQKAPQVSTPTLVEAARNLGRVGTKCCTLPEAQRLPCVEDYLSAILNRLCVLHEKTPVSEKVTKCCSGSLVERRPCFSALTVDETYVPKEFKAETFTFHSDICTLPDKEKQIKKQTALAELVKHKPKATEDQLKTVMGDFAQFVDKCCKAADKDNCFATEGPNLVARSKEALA

Mus musculus [1] = test: Inhibition of NMDA-induced convulsions in mice by the compound when administered by peroral route; assay type: functional; details: po
In short: (§1)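 Male CD-1 mice (18-29 g); test compound given iv (1 min) or po (1 h) before icv NMDA (1 nmol/mouse). Animals observed 30 min for generalized seizures and scored protected if none occurred. Percentage protected per group recorded; ED50 estimated with 95% confidence limits.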

Mus musculus [2] = test: Inhibition of NMDA-induced convulsions in mice by the compound when administered by intravenous route; assay type: functional; in short: as §1
[3] = Inhibition of binding of [3H]CPP in presence of glutamate to glutamate binding site of N-methyl-D-aspartate glutamate receptor in synaptic membranes of rat cerebral cortex; assay type: cell membranes
Rattus norvegicus [4] = test: Preischemic effect of the compound in the MACo model in rats measured 24 hr after occlusion at an intravenous dose of 0.3 mg/kg.; assay type: functional
In short: (§2)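 Permanent distal MCA electrocoagulation in male Sprague-Dawley rats (280-350 g) under chloral hydrate (400 mg/kg ip), normothermic; compound iv 5 min before occlusion, in 3% DMSO in water. At 24 h, 0.5 mm coronal slices stained with 2% TTC (37 °C, 20 min); infarct volume by trapezoidal rule, n = 8; reduction vs vehicle.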

Rattus norvegicus [5] = test: Preischemic effect of the compound in the MACo model in rats measured 24 h after occlusion at an intravenous dose of 1 mg/kg.; assay type: functional; in short: as §2
Rattus norvegicus [6] = test: Preischemic effect of the compound in the MACo model in rats measured 24 hr after occlusion at an intravenous dose of 3 mg/kg.; assay type: functional; in short: as §2
Rattus norvegicus [7] = test: Preischemic effect of the compound in the MACo model in rats measured 24 hr after occlusion at an intravenous dose of 0.1 mg/kg.; assay type: functional; in short: as §2
Rattus norvegicus [8] = species: Rattus norvegicus; test: Percent damage reduction; assay type: functional; parameters: concentration or dose not given beside the values; in short: as §2
[9] = target: Glutamate receptor ionotropic, kainate; test: Inhibition of binding of [3H]kainate to Ionotropic glutamate receptor kainate in synaptic membranes of rat cerebral cortex; assay type: cell membranes
In short: (§3)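 Rat cortical membrane radioligand binding; compounds from 5 mM DMSO stock tested at five concentrations, 10 nM to 100 µM, with a reference compound as internal control.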

Rattus norvegicus [10] = test: Postischemic effect of the compound in the MACo model in rats measured 24 hr after occlusion at an intravenous dose of 1 mg/kg.; assay type: functional
In short: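 Male Sprague-Dawley rats (280-350 g), permanent distal MCA electrocoagulation under chloral hydrate; single iv bolus 1 mg/kg given 6 h after occlusion, vehicle 3% DMSO in water. Infarct volume from TTC-stained 0.5 mm coronal slices 24 h after occlusion, trapezoidal rule, n = 8.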

[11] = target: Glutamate receptor ionotropic, AMPA (Rattus norvegicus, UniProt P19490+P19491+P19492+P19493); test: Inhibition of binding of [3H]AMPA to Ionotropic glutamate receptor AMPA in synaptic membranes of rat cerebral cortex; assay type: cell membranes; in short: as §3
[12] = Effective dose was evaluated; assay type: functional

| Structure (SMILES) | Log Ki (Glutamate NMDA receptor) | RSA tR (Albumin) [min] | other results |
| --- | --- | --- | --- |
| COc1ccc(NC(=O)NCc2ccc(NC(=O)/C=C/c3c(C(=O)[O-])[nH]c4cc(Cl)cc(Cl)c34)cc2)cc1.[Na+] | -7.69 | – | – |
| O=C(/C=C/c1c(C(=O)[O-])[nH]c2cc(Cl)cc(Cl)c12)NC12CC3CC(CC(C3)C1)C2.[Na+] | – | 141.2 | – |
| C[C@@H](NC(N)=O)c1ccc(NC(=O)/C=C/c2c(C(=O)[O-])[nH]c3cc(Cl)cc(Cl)c23)cc1.[Na+] | -7.93 | – | – |
| Nc1ccc(NC(=O)/C=C/c2c(C(=O)[O-])[nH]c3cc(Cl)cc(Cl)c23)cc1.[Na+] | – | 23.2 | – |
| NC(=O)Nc1ccc(NC(=O)/C=C/c2c(C(=O)[O-])[nH]c3cc(Cl)cc(Cl)c23)cc1.[Na+] | -8.8 | 28.3 | ED50 (Mus musculus [1]): 9.6 mg/kg; ED50 (Mus musculus [2]): 0.55 mg/kg |
| CC/N=C(\S)NCc1ccc(NC(=O)/C=C/c2c(C(=O)[O-])[nH]c3cc(Cl)cc(Cl)c23)cc1.[Na+] | -7.91 | 34.1 | – |
| O=C(/C=C/c1c(C(=O)[O-])[nH]c2cc(Cl)cc(Cl)c12)NC1CCCCC1.[Na+] | – | 25.7 | – |
| CC(=O)Nc1ccc(NC(=O)/C=C/c2c(C(=O)[O-])[nH]c3cc(Cl)cc(Cl)c23)cc1.[Na+] | – | 31.6 | – |
| O=C(/C=C/c1c(C(=O)[O-])[nH]c2cc(Cl)cc(Cl)c12)Nc1ccc(CNC(=O)Nc2cccnc2)cc1.[Na+] | -7.83 | – | – |
| C[C@H](NC(N)=O)c1ccc(NC(=O)/C=C/c2c(C(=O)[O-])[nH]c3cc(Cl)cc(Cl)c23)cc1.[Na+] | -8.2 | – | – |
| O=C(/C=C/c1c(C(=O)[O-])[nH]c2cc(Cl)cc(Cl)c12)NCc1ccccc1.[Na+] | – | 66.9 | – |
| O=C(/C=C/c1c(C(=O)[O-])[nH]c2cc(Cl)cc(Cl)c12)Nc1ccc(CNC(=O)NC2CCOCC2)cc1.[Na+] | -8.15 | 29.6 | – |
| CCNC(=O)NCc1ccc(NC(=O)/C=C/c2c(C(=O)[O-])[nH]c3cc(Cl)cc(Cl)c23)cc1.[Na+] | -8.62 | – | – |
| NC(=O)NCc1ccc(NC(=O)/C=C/c2c(C(=O)[O-])[nH]c3cc(Cl)cc(Cl)c23)cc1.[Na+] | -8.67 | 40.7 | Log Ki [3]: -3.48; Infarct volume (Rattus norvegicus [4]): 36.4 mm**3; ED50 (Mus musculus [1]): 2 mg/kg; Infarct volume (Rattus norvegicus [5]): 38.9 mm**3; Infarct volume (Rattus norvegicus [6]): 27.8 mm**3; Infarct volume (Rattus norvegicus [7]): 61.9 mm**3; damage reduction (Rattus norvegicus [8]): 41% [middle of 5 runs]; ED50 (Mus musculus [2]): 0.07 mg/kg; Log Ki [9]: -4.68; Infarct volume (Rattus norvegicus [10]): 54.7 mm**3; Ki [11]: 105 µM; ED50 [12]: 0.2 mg/kg |
| O=C(/C=C/c1c(C(=O)[O-])[nH]c2cc(Cl)cc(Cl)c12)Nc1ccc(CNC(=O)Nc2ccccc2)cc1.[Na+] | -7.7 | – | – |
| NC(=O)NCCc1ccc(NC(=O)/C=C/c2c(C(=O)[O-])[nH]c3cc(Cl)cc(Cl)c23)cc1.[Na+] | -8.2 | 33.9 | ED50 (Mus musculus [1]): 17.3 mg/kg; ED50 (Mus musculus [2]): 0.14 mg/kg |
| O=C(/C=C/c1c(C(=O)[O-])[nH]c2cc(Cl)cc(Cl)c12)Nc1ccc(CNC(=O)NC2CC2)cc1.[Na+] | -8.25 | – | – |
| O=C(O)CNC(=O)NCc1ccc(NC(=O)/C=C/c2c(C(=O)[O-])[nH]c3cc(Cl)cc(Cl)c23)cc1.[Na+] | -8.57 | – | – |
| O=C(/C=C/c1c(C(=O)[O-])[nH]c2cc(Cl)cc(Cl)c12)Nc1ccccc1.[Na+] [GAVESTINEL SODIUM] | -8.49 | 60.1 | ED50 (Mus musculus [1]): 6 mg/kg; ED50 (Mus musculus [2]): 0.06 mg/kg |
| O=c1[nH]c2cc(Cl)c(Cl)c([N+](=O)[O-])c2[nH]c1=O [LICOSTINEL] | – | 12.1 | – |
